Compounds with a hit are over-represented: about 3.3% of the library has one in this group of screens.
Myeloid diff MLP: myeloid differentiation induction; calls only at 10 µM; AID 624256; ER-HoxA9 myeloid progenitors, lysozyme-GFP differentiation, flow cytometry; 360,000 tested, 1% active;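 active = normalized GFP-positive differentiation at or above the plate's own cutoff, the solvent-only control mean plus 3 SD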;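 note: cells exposed to compound for four days before flow analysis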
CendR NRP1 mod: modulators of CendR peptide binding to human neuropilin-1; O14786; FAM-RPARPAR peptide binding to NRP-1, fluorescence polarization; inhibition, % at 25 µM; 360,000 tested, 0.85% active; AID 602438;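 active = inhibition or corrected inhibition above about 18%, plus a signal ratio from 0.5 to 1.5, limit read from the data, passing the limit was not always enough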
ABCB6 inh MLPCN: blocks the human ABCB6 transporter; fluorescence ratio to DMSO, % at 10 µM; AID 602162; K562-ABCB6 porphyrin accumulation, flow cytometry, 1 h; hits give low values; 360,000 tested, 0.19% active;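 active = fluorescence ratio to DMSO below 75%, the collection mean minus 3 SD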;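 note: signal is porphyrin accumulated inside mitochondria; 100% equals median channel fluorescence of DMSO control wells; lower ratio means ABCB6 inhibition with less porphyrin fluorescence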
Arrestin-AP2 inh: blocks beta-arrestin peptide binding to AP2 adaptin. inhibition, % at 10 µM. 340,000 tested, 0.31% active. FITC-arrestin peptide / GST-AP2 beads, flow cytometry; AP2 beta2 appendage carries R879A mutation;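 active = inhibition above a set limit, near 3 SD of compounds lacking own fluorescence, cut at about 54% in these data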;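 note: plate controls were DMSO wells for no effect and 5 µM unlabelled arrestin peptide for full effect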
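System: GST-AP2 R879A bound to glutathione beads, E. coli-expressed. Also added: 50 nM FITC-arrestin peptide. Schedule: compound with beads 12 min RT, then probe 1 h RT. Signal: bead flow cytometry, FITC channel. Read-out basis: percent response.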
ATG4B inh: inhibitors of human ATG4B cysteine protease; Q9Y4P1; ATG4B cleavage of LC3-PLA2, NBD-HPC fluorescence, 1 h; inhibition, % at 8.33 µM; 340,000 tested, 0.51% active; AID 504462; in the data active = inhibition above about 40%
Target sequence (Q9Y4P1 whole entry, looked up): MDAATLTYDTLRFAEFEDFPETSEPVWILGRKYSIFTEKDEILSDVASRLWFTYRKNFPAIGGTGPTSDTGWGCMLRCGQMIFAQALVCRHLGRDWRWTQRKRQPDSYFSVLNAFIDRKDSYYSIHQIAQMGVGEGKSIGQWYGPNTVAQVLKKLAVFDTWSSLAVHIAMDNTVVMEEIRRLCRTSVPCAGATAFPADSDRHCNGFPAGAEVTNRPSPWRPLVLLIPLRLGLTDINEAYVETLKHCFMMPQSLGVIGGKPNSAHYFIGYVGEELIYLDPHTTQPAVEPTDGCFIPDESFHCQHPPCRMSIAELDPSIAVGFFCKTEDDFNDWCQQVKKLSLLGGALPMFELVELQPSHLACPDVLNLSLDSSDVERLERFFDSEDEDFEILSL
Exocytosis inh: lytic granule exocytosis inhibition | TALL-104 LAMP-1 surface exposure, flow cytometry; cells stimulated with thapsigargin and PMA | inhibition, % at 10 µM | 360,000 tested, 0.66% active | AID 651702;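 active = inhibition above about 55%, limit read from the data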
* marks the source's active call; other numbers are inactive results.

How did C[C@H]1CN([C@@H](C)CO)C(=O)CCCn2nncc2CO[C@@H]1CN(C)Cc1ccc2c(c1)OCO2 do in these assays?
Myeloid diff MLP: inactive; CendR NRP1 mod: 11; ABCB6 inh MLPCN: 105; Exocytosis inh: -1

How did COC(=O)c1cccc(CC2(C)C(=O)Nc3ccc(OC(F)(F)F)cc32)c1 (stereo unspecified) do in these assays?
Myeloid diff MLP: inactive; CendR NRP1 mod: -6; ABCB6 inh MLPCN: 94; Exocytosis inh: -8

How did CC1(OC(=O)CCc2ccccc2)C(=O)C=C2C=C3CCCN3C=C2C1=O (stereo unspecified) do in these assays?
Myeloid diff MLP: inactive; CendR NRP1 mod: 48*; ABCB6 inh MLPCN: 94; Arrestin-AP2 inh: 18; ATG4B inh: -14; Exocytosis inh: 1

What do the screens show for `CCC(=O)NC(c1cc(Cl)c2ccccc2c1O)C(C)C` (stereo unspecified)?
Myeloid diff MLP: active; CendR NRP1 mod: 13; ABCB6 inh MLPCN: 95; Arrestin-AP2 inh: 7; ATG4B inh: -2; Exocytosis inh: 4

Results for Cc1ccc(/C=C2/NC(=O)N(Cc3ccccc3F)C2=O)s1 ?
Myeloid diff MLP: active; CendR NRP1 mod: -169; ABCB6 inh MLPCN: 148; Arrestin-AP2 inh: 3; ATG4B inh: 3; Exocytosis inh: 1

How did CSc1nsc(/C=C/Nc2ccc(C)c(C)c2)c1C#N do in these assays?
Myeloid diff MLP: inactive; CendR NRP1 mod: -123; ABCB6 inh MLPCN: 122; Arrestin-AP2 inh: 19; ATG4B inh: -3; Exocytosis inh: 4

How did C#CCOCCOCCOCCNc1nc(N2CCN(C(=O)[C@H]([C@@H](C)CC)n3cc([C@@H](N)CO)nn3)CC2)nc(N2CCN(C(=O)[C@H](CCCCN)n3cc([C@@H](N)CC(C)C)nn3)CC2)n1 do in these assays?
ATG4B inh: -3

How did CC(C)C[C@H](NC(=O)N1CCn2c1nc1ccccc12)C(=O)NCc1ccco1 do in these assays?
Myeloid diff MLP: active; CendR NRP1 mod: -3; ABCB6 inh MLPCN: 109; Arrestin-AP2 inh: -11; ATG4B inh: -1; Exocytosis inh: 30

How did Cc1[nH]c2ccccc2c1C(=O)NS(=O)(=O)Nc1ccc(F)cc1 do in these assays?
Myeloid diff MLP: active; CendR NRP1 mod: 4; ABCB6 inh MLPCN: 151; Arrestin-AP2 inh: 19; ATG4B inh: -8; Exocytosis inh: 0

Results for COc1cc(OC)cc(C(=O)N[C@H](C(=O)NC2CCCc3ccccc32)C(C)C)c1 (stereo partly specified) ?
Myeloid diff MLP: inactive; CendR NRP1 mod: 27*; ABCB6 inh MLPCN: 98; Arrestin-AP2 inh: 16; ATG4B inh: 0; Exocytosis inh: 7

Results for Cc1cccc(C(=O)Oc2cccc3c(O)cccc23)c1 ?
Myeloid diff MLP: inactive; CendR NRP1 mod: -12; ABCB6 inh MLPCN: 95; Arrestin-AP2 inh: -30; ATG4B inh: -7; Exocytosis inh: 1

What do the screens show for `Cc1ccccc1COC(=O)CCCC1=NS(=O)(=O)c2ccccc2N1`?
Myeloid diff MLP: inactive; CendR NRP1 mod: 10; ABCB6 inh MLPCN: 100; Arrestin-AP2 inh: -7; ATG4B inh: 1; Exocytosis inh: 1

How did COc1ccc(C(=O)O/N=C(\N)c2ccccc2)c(OC)c1 do in these assays?
Myeloid diff MLP: inactive; CendR NRP1 mod: 18*; ABCB6 inh MLPCN: 107; Arrestin-AP2 inh: 1; ATG4B inh: 2; Exocytosis inh: -1

What do the screens show for `CCC(=O)Nc1cc(-c2nn(C)c(=O)c3ccccc23)ccc1OC`?
Myeloid diff MLP: inactive; CendR NRP1 mod: -13; ABCB6 inh MLPCN: 97; Arrestin-AP2 inh: -1; ATG4B inh: 4; Exocytosis inh: -2

Results for Cc1ccc(C)c(N2CCN(C(=O)c3ccc(CSc4nc5ccncc5[nH]4)cc3)CC2)c1 ?
Myeloid diff MLP: active; CendR NRP1 mod: -1; ABCB6 inh MLPCN: 93; Arrestin-AP2 inh: 2; ATG4B inh: -11; Exocytosis inh: 28

What do the screens show for `O=C(Nc1nnc(C2CC2)s1)c1cc([N+](=O)[O-])ccc1N1CCCCC1`?
Myeloid diff MLP: inactive; CendR NRP1 mod: 2; ABCB6 inh MLPCN: 102; Arrestin-AP2 inh: 4; ATG4B inh: -1; Exocytosis inh: -2

What do the screens show for `O=C(Cn1nc2ccccc2n1)N/N=C/c1ccc(F)cc1`?
Myeloid diff MLP: inactive; CendR NRP1 mod: -8; ABCB6 inh MLPCN: 97; Arrestin-AP2 inh: 17; ATG4B inh: 6; Exocytosis inh: -3

How did O=C(Cc1ccc(F)cc1)N1CCN(c2ccc([N+](=O)[O-])cc2)CC1 do in these assays?
Myeloid diff MLP: active; CendR NRP1 mod: -14; ABCB6 inh MLPCN: 103; Arrestin-AP2 inh: -1; ATG4B inh: -8; Exocytosis inh: 0

Results for O=C(CS(=O)CC(=O)NC12CC3CC(CC(C3)C1)C2)Nc1ccc(F)cc1 (stereo unspecified) ?
Myeloid diff MLP: inactive; CendR NRP1 mod: 6; ABCB6 inh MLPCN: 87; Arrestin-AP2 inh: 16; ATG4B inh: -4; Exocytosis inh: 0

What do the screens show for `COc1cc(F)c(C2=CC(=O)C[C@H](c3ccc4c(c3)OCO4)C2)cc1F`?
Myeloid diff MLP: inactive; CendR NRP1 mod: 16; ABCB6 inh MLPCN: 97; Arrestin-AP2 inh: -15; ATG4B inh: 3; Exocytosis inh: 33

How did c1ccc(CCNc2ccc3c(c2)Cc2ccccc2-3)nc1 do in these assays?
Myeloid diff MLP: inactive; CendR NRP1 mod: 29*; ABCB6 inh MLPCN: 93; Arrestin-AP2 inh: -2; ATG4B inh: -3; Exocytosis inh: 0

Results for C=CCN1C(=O)/C(=C\C=C2\N(C)c3ccccc3C2(C)C)SC1=S ?
Myeloid diff MLP: active; CendR NRP1 mod: -66; ABCB6 inh MLPCN: inactive; Arrestin-AP2 inh: 46; ATG4B inh: -8; Exocytosis inh: 0

What do the screens show for `CCCCN1C[C@H](c2ccccc2)[C@@H](CC(=O)NC)C1=O`?
Myeloid diff MLP: inactive; CendR NRP1 mod: -2; ABCB6 inh MLPCN: 99; Exocytosis inh: -4

Results for COc1ccccc1N1CCN(C(=O)C2c3ccccc3Oc3ccccc32)CC1 ?
CendR NRP1 mod: 25*; ABCB6 inh MLPCN: 105; Arrestin-AP2 inh: 0; ATG4B inh: -17; Exocytosis inh: 24

Results for CN1CCC(N(C)C(=O)c2ccc(Cl)c(S(=O)(=O)N(C)c3ccc(Cl)cc3)c2)CC1 ?
Myeloid diff MLP: inactive; CendR NRP1 mod: 33*; ABCB6 inh MLPCN: 98; Arrestin-AP2 inh: 2; ATG4B inh: -5; Exocytosis inh: 4

Results for NNC(=O)c1cc2c(s1)CCCCCC2 ?
Myeloid diff MLP: active; CendR NRP1 mod: -6; ABCB6 inh MLPCN: 112; Arrestin-AP2 inh: -34; ATG4B inh: 12; Exocytosis inh: -4

Screens from PubChem BioAssay.
